Here are results for 30 molecules from ChEMBL document CHEMBL3244401, “Prostaglandins and congeners. 15. Synthesis and bronchodilator activity of dl-11-deoxy-15- or 16-alkylprostaglandins” (1977).

Assay type in all cases: functional
Assay [1] has as its system Cavia porcellus. In words: Bronchodilatory activity in iv dosed Hartley guinea pig assessed as inhibition of serotonin-induced spasm administered 3 to 4 times at 15 mins interval starting 2 mins post challenge. Summed up:
(§1)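 Serotonin (7.5-30 μg/kg iv, 12-s injections every 5 min) induced bronchospasm (20-50 cm water rise) in ventilated, urethane/gallamine-treated Hartley guinea pigs (250-500 g). After three matched control spasms, test agent was given iv over 1 min 2 min later, repeated at 15-min intervals, 3-4 log doses. Water was the vehicle for salts and 10% aqueous ethanol for esters. Intratracheal pressure was recorded; ED50 from semilog regression of % variation; ≥4 animals.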

Assay [2] has as its system Cavia porcellus. In words: Bronchodilatory activity in iv dosed Hartley guinea pig assessed as inhibition of histamine-induced spasm administered 3 to 4 times at 15 mins interval starting 2 mins post challenge. In short, it runs like this: (§2)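 Hartley guinea pigs (either sex, 250-500 g) under urethane (1.5 g/kg ip) plus iv gallamine, artificially ventilated. Histamine was infused iv for 12 s every 5 min to raise tracheal pressure 20-50 cm water. Salts were given iv in water and esters in 10% aqueous ethanol, 3-4 log-spaced doses. Read-out was % variation in spasm amplitude versus control; ED50 (-50%) by semilog regression; ≥4 animals.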

In assay [3] the test system is Cavia porcellus. In words: Bronchodilatory activity in iv dosed Hartley guinea pig assessed as inhibition of acetylcholine-induced spasm administered 3 to 4 times at 15 mins interval starting 2 mins post challenge. In short, it runs like this:
(§3)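 Urethane-anesthetized (1.5 g/kg ip), gallamine-curarized Hartley guinea pigs (either sex, 250-500 g), ventilated at 60 strokes/min. Acetylcholine (40-150 μg/kg, 12-s iv infusions every 5 min) set to raise tracheal pressure 20-50 cm water. Compounds (sodium salts in water; esters in 10% aqueous ethanol) given iv over 1 min. Spasm amplitude expressed as % variation from control. ED50 from semilog regression; ≥4 animals.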

Assay [4] concerns Cavia porcellus. In words: Bronchodilatory activity in Hartley guinea pig assessed as inhibition of serotonin-induced spasm at 3.2 mg/kg, iv administered 3 to 4 times at 15 mins interval starting 2 mins post challenge. In short, it runs like this:
as §1

Assay [5] concerns Cavia porcellus. In words: Bronchodilatory activity in Hartley guinea pig assessed as inhibition of histamine-induced spasm at 3.2 mg/kg, iv administered 3 to 4 times at 15 mins interval starting 2 mins post challenge. Summed up:
as §2

For assay [6], the system named is Cavia porcellus. In words: Bronchodilatory activity in Hartley guinea pig assessed as inhibition of acetylcholine-induced spasm at 3.2 mg/kg, iv administered 3 to 4 times at 15 mins interval starting 2 mins post challenge. Summed up:
as §3

Assay [7] has as its system Cavia porcellus. In words: Bronchodilatory activity in iv dosed Hartley guinea pig assessed as lowest dose required for >/= 50% inhibition of serotonin-induced spasm administered 3 to 4 times at 15 mins interval starting 2 mins post challenge. Summed up:
as §1

The test system of assay [8] is Cavia porcellus. Nature of the assay: Bronchodilatory activity in iv dosed Hartley guinea pig assessed as lowest dose required for >/= 50% inhibition of histamine-induced spasm administered 3 to 4 times at 15 mins interval starting 2 mins post challenge. In short, it runs like this:
as §2

Assay [9] has as its system Cavia porcellus. Nature of the assay: Bronchodilatory activity in iv dosed Hartley guinea pig assessed as lowest dose required for >/= 50% inhibition of acetylcholine-induced spasm administered 3 to 4 times at 15 mins interval starting 2 mins post challenge. In short, it runs like this: as §3

Each structure is given as a SMILES string.

For the molecule `CCCCC[C@](C)(O)/C=C/C1CCC(=O)[C@@H]1CCCCOCC(=O)OCC` (mixture of isomers), the median effective dose (ED50) (as a rule, the midpoint of the dose-response relation) came to 78.8 µg/kg in [1], 282 µg/kg in assay [2] and 618 µg/kg in assay [3].
`CCCCC[C@H](O)/C=C/C1CCC(=O)[C@@H]1CCCCCCC(=O)O` (mixture of isomers): the figures for the median effective dose (ED50) in [1], in assay [2] and in assay [3] were 397 µg/kg, 3.4 µg/kg and above 32 µg/kg, respectively.
In the same order, the values of `CCCCC(C)(C)[C@H](O)/C=C/C1CCC(=O)[C@@H]1CCCCCCC(=O)O` (mixture of isomers) are 25.9 µg/kg, 4.17 µg/kg and 42.9 µg/kg.
On the same counts, the results for `CCCCC(C)(C)[C@@H](O)/C=C/C1CCC(=O)[C@@H]1CCCCCCC(=O)O` (mixture of isomers) are 19 µg/kg, 107 µg/kg and 135 µg/kg.
For the molecule `CCCCC(C)(C)[C@H](O)/C=C/C1CCC(=O)[C@@H]1CCCCCC(C)C(=O)O` (mixture of isomers), the inhibition in vivo at 3.2 mg/kg in assay [4], in [5] and in assay [6] was below 50% throughout.
Turning to `CCCCC(C)(C)[C@@H](O)/C=C/C1CCC(=O)[C@@H]1CCCCCC(C)C(=O)O` (mixture of isomers), the inhibition in vivo at 3.2 mg/kg in assay [4], in assay [5] and in [6] was below 50% throughout.
Consider `CCCCC(C)(C)[C@H](O)/C=C/C1CCC(=O)[C@@H]1CCCCCC(C(=O)OCC)c1ccccc1` (mixture of isomers), for which the inhibition in vivo at 3.2 mg/kg in [4], in assay [5] and in assay [6] was below 50% throughout.
Take `CCCCC(C)(C)[C@@H](O)/C=C/C1CCC(=O)[C@@H]1CCCCCC(C(=O)OCC)c1ccccc1` (mixture of isomers): the inhibition in vivo at 3.2 mg/kg in assay [4], in assay [5] and in assay [6] was below 50% each time.
`CCCCC(C)(C)[C@H](O)/C=C/C1CCC(=O)[C@@H]1CCCCCC(C(=O)O)c1ccccc1` (mixture of isomers): the inhibition in vivo at 3.2 mg/kg in assay [4], in assay [5] and in assay [6] was below 50% each time.
Take `CCCCC(C)(C)[C@@H](O)/C=C/C1CCC(=O)[C@@H]1CCCCCC(C(=O)O)c1ccccc1` (mixture of isomers): the inhibition in vivo at 3.2 mg/kg in assay [4], in [5] and in [6] was below 50% in each case.
For `CCCCC(C)(C)[C@H](O)/C=C/C1CCC(=O)[C@@H]1CCCCOCC(=O)OCC` (mixture of isomers), the ED50 in assay [1] amounted to 123 µg/kg; in assay [2], 69.6 µg/kg; in assay [3] it was 96.7 µg/kg.
Regarding `CCCCC(C)(C)[C@@H](O)/C=C/C1CCC(=O)[C@@H]1CCCCOCC(=O)OCC` (mixture of isomers), the ED50 in [1] is 209 µg/kg; in assay [2] it was 194 µg/kg; in assay [3], 349 µg/kg.
On to `CCCCC(C)(C)[C@H](O)/C=C/C1CCC(=O)[C@@H]1CCCCOCC(=O)O` (mixture of isomers), for which the 50% effective dose (ED50) stood at 185 µg/kg in assay [1] and 550 µg/kg in assay [3].
As for `CCCCC(C)(C)[C@@H](O)/C=C/C1CCC(=O)[C@@H]1CCCCOCC(=O)O` (mixture of isomers), the figures for the median effective dose (ED50) in assay [2], in [3] and in assay [7] were 373 µg/kg, 558 µg/kg and 32 µg/kg, respectively.
As to `CCCCC(C)[C@H](O)/C=C/C1CCC(=O)[C@@H]1CCCCCCC(=O)OCC` (mixture of isomers), in assay [6], the inhibition in vivo – broadly, the drop in the measured response relative to a control, in per cent – at 3.2 mg/kg was below 50%. Further, the ED50 in [7] turned out to be 320 µg/kg; in assay [8], 32000 µg/kg.
Regarding `CCCCC(C)[C@@H](O)/C=C/C1CCC(=O)[C@@H]1CCCCCCC(=O)OCC` (mixture of isomers), the ED50 came to 99.3 µg/kg in [1], 396 µg/kg in assay [3] and 32000 µg/kg in [8].
On to `CCCCC(C)[C@H](O)/C=C/C1CCC(=O)[C@@H]1CCCCCCC(=O)O` (mixture of isomers), for which the values for the ED50 in assay [1], in [3] and in assay [8] were 346 µg/kg, above 320 µg/kg and 320 µg/kg, respectively.
For the molecule `CCCCC(C)[C@@H](O)/C=C/C1CCC(=O)[C@@H]1CCCCCCC(=O)O` (mixture of isomers), the median effective dose (ED50) in [1] was 7.01 µg/kg; in assay [2], 73.2 µg/kg; in assay [3], 9.89 µg/kg.
In the case of `CCCCC(C)[C@H](O)/C=C/C1CCC(=O)[C@@H]1C/C=C\CCCC(=O)OCC` (mixture of isomers), the 50% effective dose (ED50) in assay [1] was found to be 179000 µg/kg; in assay [2], 65700 µg/kg. For the same molecule, the inhibition in vivo at 3.2 mg/kg in [6] was below 50%.
With `CCCCC(C)[C@@H](O)/C=C/C1CCC(=O)[C@@H]1C/C=C\CCCC(=O)OCC` (mixture of isomers), the ED50 in [1] was 9.65 µg/kg; in assay [2], 1.37 µg/kg; in [3], above 320 µg/kg.
On the same counts, the results for `CCCCC(C)[C@H](O)/C=C/C1CCC(=O)[C@@H]1C/C=C\CCCC(=O)O` (mixture of isomers) are 1.35 µg/kg, 108000 µg/kg and 1.63 µg/kg.
On the same counts, the results for `CCCCC(C)[C@@H](O)/C=C/C1CCC(=O)[C@@H]1C/C=C\CCCC(=O)O` (mixture of isomers) are 39.9 µg/kg, 2.99 µg/kg and 87.5 µg/kg.
Consider `CCCCC(CC)[C@H](O)/C=C/C1CCC(=O)[C@@H]1CCCCCCC(=O)OCC` (mixture of isomers), for which the figures for the ED50 in assay [1], in [3] and in [8] were 1.11e+09 µg/kg, 145 µg/kg and 32 µg/kg, respectively.
In the case of `CCCCC(CC)[C@@H](O)/C=C/C1CCC(=O)[C@@H]1CCCCCCC(=O)OCC` (mixture of isomers), the results for the 50% effective dose (ED50) in [1] and in [2] were 1.74e+09 µg/kg and 2.7e+09 µg/kg, respectively. For the same molecule, in assay [6], the inhibition in vivo at 3.2 mg/kg is below 50%.
Turning to `CCCCC(CC)[C@H](O)/C=C/C1CCC(=O)[C@@H]1CCCCCCC(=O)O` (mixture of isomers), the ED50 in [1] was determined as 9.77 µg/kg; in [3] it was 113 µg/kg; in assay [8], 32 µg/kg.
For the molecule `CCCCC(CC)[C@@H](O)/C=C/C1CCC(=O)[C@@H]1CCCCCCC(=O)O` (mixture of isomers), the median effective dose (ED50) was above 3.2 µg/kg in assay [1] and 32 µg/kg in assay [8]. For the same molecule, the inhibition in vivo at 3.2 mg/kg in assay [6] was below 50%.
For the molecule `CCCCC(CC)[C@H](O)/C=C/C1CCC(=O)[C@@H]1C/C=C\CCCC(=O)O` (mixture of isomers), the 50% effective dose (ED50) in assay [1] was 79.1 µg/kg. The inhibition in vivo at 3.2 mg/kg in assay [5] and in assay [6] was below 50% throughout.
`CCCCC(CC)[C@@H](O)/C=C/C1CCC(=O)[C@@H]1C/C=C\CCCC(=O)O` (mixture of isomers): the ED50 in [1] came out at 2.21e+09 µg/kg. The inhibition in vivo at 3.2 mg/kg in [5] and in assay [6] was below 50% throughout.
As for `CCCCC[C@](C)(O)/C=C/C1CCC(=O)[C@@H]1CCCCCCC(=O)O` (mixture of isomers), the ED50 came out at 6.99 µg/kg in [1], 4.24 µg/kg in assay [2] and 3.2 µg/kg in assay [9].
`CCCCC[C@](C)(O)/C=C/C1CCC(=O)[C@@H]1CCCCOCC(=O)O` (mixture of isomers): the ED50 in assay [1] amounted to 121 µg/kg; in assay [2], 25.6 µg/kg; in assay [3], 73.7 µg/kg.
